ChEMBL document CHEMBL3351959, “Antinociceptive and antidepressant-like action of endomorphin-2 analogs with proline surrogates in position 2” (Bioorg Med Chem, 2014)
The source made the active and inactive calls.

Assays:
Mus musculus [1] = test: Antinociceptive activity in mouse assessed as inhibition of EM-2-induced jumping at 1 ug, icv by hot-plate test; format: functional, organism-based
Mus musculus [2] = test: Antinociceptive activity in icv dosed mouse assessed as inhibition of EM-2-induced jumping by hot-plate test; format: functional, organism-based
Method in brief: (§1)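 Hot-plate test in mice. Peptides are dissolved in DMSO, diluted with saline and given icv into the left ventricle (0.1–10 µg/animal). The read-out is latency to jumping, expressed as %MPE = (test − control latency)/(cut-off − control latency) × 100, with a 240 s cut-off. 10 mice per group.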

Mus musculus [3] = test: Antinociceptive activity in mouse assessed as inhibition of EM-2-induced jumping at 3 ug, icv co-administered with nor-binaltorphimine by hot-plate test; format: functional, organism-based
Method in brief: (§2)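 Hot-plate jumping latency in mice given the peptide at 3 µg/animal icv together with β-FNA (1 µg/animal), naltrindole (1 µg/animal) or nor-BNI (5 µg/animal, per the figure legend). Result is expressed as %MPE with a 240 s cut-off; 10 mice per group; one-way ANOVA with Student–Newman–Keuls.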

Mu-type opioid receptor = Mu-type opioid receptor (Rattus norvegicus, UniProt P33535); test: Displacement of [3H]DAMGO from MOR in rat brain membranes; format: cell membranes, Membrane
Method in brief: (§3)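 Competitive binding on rat brain membranes: displacement of [³H]DAMGO (MOR) or [³H][Ile5,6]deltorphin-2 (DOR), reported as IC50. Three independent experiments, each run in duplicate, given as mean ± SEM. The DOR/MOR ratio is calculated from these IC50 values.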

Mus musculus [4] = test: Antidepressant activity in mouse assessed as reduction in immobility time at 3 to 10 ug, icv measured 10 mins post-dose by forced swim test; format: functional, organism-based
Method in brief: (§4)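 Mice given a vehicle or peptide icv, then 20 min before testing kept in small individual cages at 22 ± 1 °C. The test begins 10 min after injection: groups of four swim for 6 min in Plexiglas cylinders (14 cm internal diameter) holding water at 22 ± 1 °C to 12 cm depth. Total immobility is scored by an automated system. Dose range 0.3–10 µg/animal; 10 mice per group.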

Mus musculus [5] = test: Antidepressant-like activity in mouse assessed as horizontal locomotor activity at 3 ug, icv measured […] post-dose by locomotor activity assay; format: organism-based; settings: in vivo, icv_or_intrathecal, 20 min
Mus musculus [6] = test: Antidepressant activity in mouse assessed as reduction in immobility time at 3 ug, icv measured 10 mins post-dose by tail suspension test; format: functional, organism-based
Method in brief: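 Tail suspension: mice held 20 min beforehand in small individual cages. Ten minutes after an icv injection of vehicle or peptide (3 µg/animal), each mouse is suspended by the tail with adhesive tape and immobility is recorded. 10 mice per group.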

Rattus norvegicus [7] = organism: Rattus norvegicus; test: Selectivity ratio of IC50 for DOR in rat brain membranes to IC50 for MOR in rat brain membranes; format: cell membranes; method in brief: as §3
[8] = biological target: Kappa-type opioid receptor (Cavia porcellus, UniProt P41144); test: Displacement of [3H]nor-BNI from KOR in guinea pig brain membranes; format: cell membranes, Membrane
Mus musculus [9] = test: Antinociceptive activity in mouse assessed as inhibition of EM-2-induced jumping at 3 ug, icv co-administered with naltrindole by hot-plate test; format: functional, organism-based; method in brief: as §2
[10] = biological target: Delta-type opioid receptor (Rattus norvegicus, UniProt P33533); test: Displacement of [3H](Ile5,6)deltorphin-2 from DOR in rat brain membranes; format: cell membranes, Membrane; method in brief: as §3
Mus musculus [11] = test: Antidepressant activity in mouse assessed as reduction in immobility time at 3 ug, icv co-administered with beta-funaltrexamine measured 10 mins post-dose by forced swim test; format: functional, organism-based
Method in brief: (§5)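 Forced swim test in mice with the peptide at 3 µg/animal icv, co-injected with β-FNA (1 µg/animal), naltrindole (1 µg/animal) or nor-BNI (5 µg/animal). Swim starts 10 min after injection; 6-min session in water at 22 ± 1 °C; automated scoring of total immobility; 10 mice per group.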

Mus musculus [12] = test: Antidepressant activity in mouse assessed as reduction in immobility time at 3 ug, icv co-administered with nor-binaltorphimine measured 10 mins post-dose by forced swim test; format: functional, organism-based; method in brief: as §5
Rattus norvegicus [13] = organism: Rattus norvegicus; test: Selectivity ratio of IC50 for KOR in guinea pig brain membranes to IC50 for MOR in rat brain membranes; format: cell membranes
Method in brief: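 Ratio of the KOR IC50, from displacement of [³H]nor-BNI in guinea pig brain membranes, to the MOR IC50, from displacement of [³H]DAMGO in rat brain membranes. Three independent experiments in duplicate.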

Mus musculus [14] = test: Antidepressant activity in icv dosed mouse assessed as reduction in immobility time measured 10 mins post-dose by forced swim test; format: functional, organism-based; method in brief: as §4
Mus musculus [15] = test: Antidepressant activity in mouse assessed as reduction in immobility time at 3 ug, icv co-administered with naltrindole measured 10 mins post-dose by forced swim test; format: functional, organism-based; method in brief: as §5
Mus musculus [16] = test: Antinociceptive activity in mouse assessed as inhibition of EM-2-induced jumping at 3 ug, icv co-administered with beta-funaltrexamine by hot-plate test; format: functional, organism-based; method in brief: as §2
[17] = Half life in rat brain homogenate by RP-HPLC analysis; format: ADME, tissue-based
Method in brief: (§6)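 Peptides are incubated at 37 °C with rat brain homogenate as the protease source. Samples taken at 0, 7.5, 15, 22.5, 30 and 60 min are analysed by RP-HPLC to derive the degradation rate constant k and the half-life. Three independent experiments in duplicate; mean ± SEM.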

Brain = test: Stability in rat brain homogenate assessed as degradation rate constant measured up to 60 mins by RP-HPLC analysis; format: ADME, tissue-based; settings: 1 h; method in brief: as §6
Mus musculus [18] = test: Toxicity in mouse assessed as increase in immobility time at >3 ug, icv by forced swim test; format: organism-based; settings: in vivo, icv_or_intrathecal
Mus musculus [19] = test: Antidepressant activity in mouse assessed as reduction in immobility time at 3 ug, icv measured 10 mins post-dose by forced swim test; format: functional, organism-based; method in brief: as §4
Mus musculus [20] = test: Toxicity in mouse assessed as mortality at >3 ug, icv; format: organism-based; settings: in vivo, icv_or_intrathecal
Mus musculus [21] = test: Antinociceptive activity in mouse assessed as inhibition of EM-2-induced jumping at 3 ug, icv by hot-plate test; format: functional, organism-based; method in brief: as §1

Sequence of Mu-type opioid receptor (P33535 whole entry): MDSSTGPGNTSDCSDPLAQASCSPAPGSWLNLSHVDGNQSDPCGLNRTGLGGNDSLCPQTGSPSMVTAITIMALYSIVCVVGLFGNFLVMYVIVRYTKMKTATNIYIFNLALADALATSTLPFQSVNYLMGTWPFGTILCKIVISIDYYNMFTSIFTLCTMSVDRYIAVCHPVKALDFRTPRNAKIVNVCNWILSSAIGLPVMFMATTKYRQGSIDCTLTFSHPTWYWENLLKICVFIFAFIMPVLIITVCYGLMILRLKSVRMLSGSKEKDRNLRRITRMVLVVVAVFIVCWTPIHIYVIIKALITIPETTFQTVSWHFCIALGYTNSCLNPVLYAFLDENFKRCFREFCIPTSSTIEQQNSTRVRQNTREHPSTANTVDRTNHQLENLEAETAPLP
Sequence of Kappa-type opioid receptor (P41144 whole entry): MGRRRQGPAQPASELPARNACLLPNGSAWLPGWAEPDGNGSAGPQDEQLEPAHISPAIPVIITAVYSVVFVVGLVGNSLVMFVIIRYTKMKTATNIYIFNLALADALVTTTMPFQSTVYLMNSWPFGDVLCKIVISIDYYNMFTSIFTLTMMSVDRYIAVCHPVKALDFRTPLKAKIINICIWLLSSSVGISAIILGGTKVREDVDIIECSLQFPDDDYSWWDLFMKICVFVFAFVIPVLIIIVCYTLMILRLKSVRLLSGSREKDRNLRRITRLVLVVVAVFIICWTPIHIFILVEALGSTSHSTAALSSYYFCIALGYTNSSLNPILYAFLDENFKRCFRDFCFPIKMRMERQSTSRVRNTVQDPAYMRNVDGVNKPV
Sequence of Delta-type opioid receptor (P33533 whole entry): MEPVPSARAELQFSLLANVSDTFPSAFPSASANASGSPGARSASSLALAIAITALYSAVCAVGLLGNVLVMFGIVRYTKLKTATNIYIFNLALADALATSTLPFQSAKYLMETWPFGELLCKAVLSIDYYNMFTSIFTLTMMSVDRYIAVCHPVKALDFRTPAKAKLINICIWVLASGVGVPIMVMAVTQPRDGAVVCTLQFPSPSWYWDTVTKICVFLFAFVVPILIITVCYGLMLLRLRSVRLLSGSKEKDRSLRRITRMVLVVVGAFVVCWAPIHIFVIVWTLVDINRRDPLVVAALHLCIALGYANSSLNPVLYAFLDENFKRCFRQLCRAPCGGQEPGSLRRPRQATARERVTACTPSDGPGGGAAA

Row | SMILES | inhibition (Mus musculus [1]) | IC50 (Mu-type opioid receptor) | Activity (Mus musculus [6]) | Ratio IC50 (Rattus norvegicus [7]) | IC50 [8] | IC50 [10] | Ratio IC50 (Rattus norvegicus [13]) | half-life [17] | K (Brain) | also measured
1 | COC(=O)/C=C/C(=O)N[C@@H]1CC[C@@]2(O)[C@H]3Cc4ccc(O)c5c4[C@@]2(CCN3CC2CC2)[C@H]1O5 | inactive | – | – | – | – | – | – | – | – | –
2 | Oc1ccc2c3c1O[C@H]1c4[nH]c5c(c4C[C@@]4(O)[C@@H](C2)N(CC2CC2)CC[C@]314)C[C@@]1(O)[C@H]2Cc3ccc(O)c4c3[C@@]1(CCN2CC1CC1)[C@H]5O4 | inactive | – | – | – | – | – | – | – | – | –
3 | Oc1ccc2c3c1O[C@H]1c4[nH]c5ccccc5c4C[C@@]4(O)[C@@H](C2)N(CC2CC2)CC[C@]314 | inactive | – | – | – | – | – | – | – | – | –
4 | NC(=O)[C@H](Cc1ccccc1)NC(=O)[C@H](Cc1ccccc1)NC(=O)[C@H]1CN(C(=O)[C@@H](N)Cc2ccc(O)cc2)C[C@@H]1c1ccccc1 (mixture of isomers) | – | 0.85 nM | Active | 10.7 | 27.1 nM | 9.06 nM | 31.9 | 32.5 min | 0.0212 min⁻¹ | inhibition (Mus musculus [2]): Dose-dependent effect; inhibition (Mus musculus [3]): Active; Activity (Mus musculus [4]): Active; Activity (Mus musculus [5]): Non-toxic; inhibition (Mus musculus [9]): Active; Activity (Mus musculus [11]): Active; Activity (Mus musculus [12]): inactive; Activity (Mus musculus [14]): Dose-dependent effect; Activity (Mus musculus [15]): inactive; inhibition (Mus musculus [16]): inactive
5 | NC(=O)[C@H](Cc1ccccc1)NC(=O)[C@H](Cc1ccccc1)NC(=O)[C@@H]1CN(C(=O)[C@@H](N)Cc2ccc(O)cc2)C[C@H]1c1ccccc1 (mixture of isomers) | – | 2.91 nM | inactive | > 1000 | > 1000 nM | > 1000 nM | > 1000 | 38.3 min | 0.018 min⁻¹ | Activity (Mus musculus [18]): Toxic; Activity (Mus musculus [19]): inactive; Activity (Mus musculus [20]): Toxic; inhibition (Mus musculus [21]): inactive
6 | NC(=O)[C@H](Cc1ccccc1)NC(=O)[C@H](Cc1ccccc1)NC(=O)[C@@H]1CCCN1C(=O)[C@@H](N)Cc1ccc(O)cc1 [ENDOMORPHIN 2] | – | – | – | – | – | – | – | 6 min | – | –
